From ChEMBL document CHEMBL3425411, “Synthesis of β-Carboline-Based N-Heterocyclic Carbenes and Their Antiproliferative and Antimetastatic Activities against Human Breast Cancer Cells” (J Med Chem, 2015)
Active and inactive are the calls of the source. No cut-off for these calls is given here.

Key:
MDA-MB-231 [1] = test: Cytotoxicity against human MDA-MB-231 cells assessed as growth inhibition after 24 to 72 hrs by MTT assay; assay type: functional, cell-based
In short: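 About 5000 cells/well were grown 24 h in RPMI-1640 with 10% FBS, then given fresh medium with compound at various concentrations (from 10 mM DMSO stocks) for 24, 48 and 72 h. MTT (5 mg/mL stock) was added for 2 h and formazan dissolved in DMSO. Absorbance was read at 595 nm and expressed as percent proliferation versus DMSO control.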

MDA-MB-231 [2] = test: Cell cycle arrest in human MDA-MB-231 cells assessed as accumulation at S phase at 2.5 uM after 24 hrs by propidium iodide staining-based flow cytometric analysis (reference value: 32.5 to 34.7%); assay type: functional
MDA-MB-231 [3] = test: Induction of apoptosis in human MDA-MB-231 cells assessed as early apoptotic cells at 12.5 uM after 24 hrs by annexin V-propidium iodide/Alexa Fluor 488 staining-based flow cytometric analysis (reference value: 4.05 to 4.68%); assay type: functional
MDA-MB-231 [4] = test: Induction of apoptosis in human MDA-MB-231 cells assessed as late apoptotic cells at 12.5 uM after 24 hrs by annexin V-propidium iodide/Alexa Fluor 488 staining-based flow cytometric analysis (reference value: 2.08 to 3.78%); assay type: functional
In short: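 MDA-MB-231 cells, about 2 × 10⁵ per well, seeded in triplicate and treated for 24 h in RPMI-1640 with 10% FBS. Stained with Alexa Fluor 488 annexin V and propidium iodide, then read by flow cytometry. AV+/PI+ events were counted as late apoptotic and reported as percentage of cells relative to control. Three independent experiments, mean ± SEM.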

MDA-MB-231 [5] = test: Upregulation of cleaved caspase-3 expression in human MDA-MB-231 cells at 7.5 to 10 uM after 24 hrs by Western blot analysis; assay type: functional, cell-based
In short: (§1)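 MDA-MB-231 cells treated 24 h, then lysed in RIPA buffer. 40 μg protein run on 10–15% SDS–PAGE and transferred to PVDF. Blocked in 5% milk, probed overnight at 4 °C with primary antibodies (phospho- and total ERK1/2, JNK, p38, cleaved caspase-3), then HRP secondary. ECL detection with β-actin as loading control. Blots representative of three experiments.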

MDA-MB-231 [6] = test: Downregulation of Bcl-2 expression in human MDA-MB-231 cells at 7.5 to 10 uM after 24 hrs by Western blot analysis; assay type: functional, cell-based
In short: (§2)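 Cells were treated for 24 h. Lysates were made in RIPA buffer, and 40 μg protein was resolved on 10–15% SDS-PAGE and transferred to PVDF. Membranes were blocked with 5% milk and probed overnight at 4 °C with primary antibodies, then HRP secondaries. Detection was by ECL with β-actin as loading control. Blots represent three independent experiments.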

MDA-MB-231 [7] = test: Downregulation of Bcl-XL expression in human MDA-MB-231 cells at 7.5 to 10 uM after 24 hrs by Western blot analysis; assay type: functional, cell-based; in short: as §2
MDA-MB-231 [8] = test: Downregulation of survivin expression in human MDA-MB-231 cells at 7.5 to 10 uM after 24 hrs by Western blot analysis; assay type: functional, cell-based; in short: as §2
MDA-MB-231 [9] = test: Induction of apoptosis in human MDA-MB-231 cells assessed as PARP cleavage at 7.5 to 10 uM after 24 hrs by Western blot analysis; assay type: functional, cell-based; in short: as §2
MDA-MB-231 [10] = test: Cell cycle arrest in human MDA-MB-231 cells assessed as accumulation at G0/G1 phase at 10 uM after 24 hrs by propidium iodide staining-based flow cytometric analysis (reference value: 44.3 to 47.1%); assay type: functional
MDA-MB-231 [11] = test: Cell cycle arrest in human MDA-MB-231 cells assessed as accumulation at S phase at 10 uM after 24 hrs by propidium iodide staining-based flow cytometric analysis (reference value: 32.5 to 34.7%); assay type: functional
MDA-MB-231 [12] = test: Cell cycle arrest in human MDA-MB-231 cells assessed as accumulation at G2/M phase at 10 uM after 24 hrs by propidium iodide staining-based flow cytometric analysis (reference value: 18.2 to 23.1%); assay type: functional
MDA-MB-231 [13] = test: Downregulation of cyclin B expression in human MDA-MB-231 cells at 7.5 to 10 uM after 24 hrs by Western blot analysis; assay type: functional, cell-based; in short: as §2
MDA-MB-231 [14] = test: Downregulation of CDC25C expression in human MDA-MB-231 cells at 7.5 to 10 uM after 24 hrs by Western blot analysis; assay type: functional, cell-based; in short: as §2
MDA-MB-231 [15] = test: Downregulation of CDK1 expression in human MDA-MB-231 cells at 7.5 to 10 uM after 24 hrs by Western blot analysis; assay type: functional, cell-based; in short: as §2
MDA-MB-231 [16] = test: Antimigratory activity against human MDA-MB-231 cells at 1 to 7.5 uM after 12 to 24 hrs by wound healing assay; assay type: functional, cell-based
In short: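 2 × 10⁵ cells were plated in six-well plates and scratched with a 200 μL tip. Debris was removed, then cells were treated (0, 1, 2.5, 5, 7.5 μM; or 0–5 μM). The wound was photographed at 0, 12 and 24 h under 100× phase contrast. Area was measured as percent wound closure versus control. Three independent experiments, mean ± SEM.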

MDA-MB-231 [17] = test: Antiinvasive activity against human MDA-MB-231 cells at 2.5 uM after 48 hrs by transwell assay; assay type: functional, cell-based
In short: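 Matrigel (growth factor reduced, diluted in serum-free medium) coated on 8 μm pore polycarbonate transwell membranes, set 2 h at 37 °C. 30 000 cells/well seeded in RPMI-1640 with 1% FBS plus compound; lower chamber had 10% FBS as chemoattractant. After 48 h, non-invaded cells were swabbed off and invaded cells were methanol-fixed and stained with 0.1% crystal violet. At least 10 random fields were counted and expressed versus control.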

[18] = molecular target: 72 kDa type IV collagenase (Homo sapiens) (UniProt P08253); test: Inhibition of MMP-2 in human MDA-MB-231 cells at 1 to 7.5 uM after 24 hrs by gelatin zymographic method; assay type: cell-based
In short: (§3)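 MDA-MB-231 cells, 1 × 10⁵ per well, treated 24 h with 0, 1, 2.5, 5 or 7.5 μM. Conditioned medium centrifuged and equal protein loaded on 8% SDS–PAGE containing 0.1% gelatin, run at 80 V. Triton X-100 washes, then developed 20 h at 37 °C in Tris-HCl pH 7.5 with NaCl, CaCl₂ and ZnCl₂. Coomassie stain, then destain.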

[19] = molecular target: Matrix metalloproteinase-9 (Homo sapiens) (UniProt P14780); test: Inhibition of MMP-9 in human MDA-MB-231 cells at 1 to 7.5 uM after 24 hrs by gelatin zymographic method; assay type: cell-based; in short: as §3
[20] = molecular target: Mitogen-activated protein kinase; ERK1/ERK2 (Homo sapiens) (UniProt P27361+P28482); test: Inhibition of ERK1/2 phosphorylation in human MDA-MB-231 cells at 7.5 to 10 uM after 24 hrs by Western blot analysis; assay type: cell-based; in short: as §1
[21] = molecular target: c-Jun N-terminal kinase, JNK (Homo sapiens) (UniProt P45983+P53779+P45984); test: Inhibition of SAPK/JNK phosphorylation in human MDA-MB-231 cells at 7.5 to 10 uM after 24 hrs by Western blot analysis; assay type: cell-based; in short: as §1
[22] = molecular target: MAP kinase p38 (Homo sapiens) (UniProt O15264+Q15759+Q16539+P53778); test: Induction of p38 MAPK phosphorylation in human MDA-MB-231 cells at 7.5 to 10 uM after 24 hrs by Western blot analysis; assay type: cell-based; in short: as §1

Chain of Matrix metalloproteinase-9 (Homo sapiens) (P14780 whole entry): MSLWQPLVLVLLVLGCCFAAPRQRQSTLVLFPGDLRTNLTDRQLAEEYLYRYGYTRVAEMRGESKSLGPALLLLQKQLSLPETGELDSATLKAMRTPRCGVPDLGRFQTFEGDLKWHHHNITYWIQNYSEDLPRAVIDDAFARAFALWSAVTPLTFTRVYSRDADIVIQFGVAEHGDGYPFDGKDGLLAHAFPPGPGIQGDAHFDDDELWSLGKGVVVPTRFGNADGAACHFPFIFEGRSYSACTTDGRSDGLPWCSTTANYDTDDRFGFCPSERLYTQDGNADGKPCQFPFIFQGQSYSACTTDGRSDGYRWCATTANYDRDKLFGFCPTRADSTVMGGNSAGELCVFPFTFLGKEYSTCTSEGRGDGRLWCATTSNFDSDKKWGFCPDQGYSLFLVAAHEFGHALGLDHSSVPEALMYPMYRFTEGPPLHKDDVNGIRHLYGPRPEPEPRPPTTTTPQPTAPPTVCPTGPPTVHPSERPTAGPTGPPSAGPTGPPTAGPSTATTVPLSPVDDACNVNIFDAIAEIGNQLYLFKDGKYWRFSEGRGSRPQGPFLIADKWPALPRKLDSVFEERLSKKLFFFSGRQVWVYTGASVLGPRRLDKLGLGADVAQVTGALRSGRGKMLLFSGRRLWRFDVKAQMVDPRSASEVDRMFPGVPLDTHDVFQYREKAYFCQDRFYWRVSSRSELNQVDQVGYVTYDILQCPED
Chain of 72 kDa type IV collagenase (Homo sapiens) (P08253 110-660 limits assumed): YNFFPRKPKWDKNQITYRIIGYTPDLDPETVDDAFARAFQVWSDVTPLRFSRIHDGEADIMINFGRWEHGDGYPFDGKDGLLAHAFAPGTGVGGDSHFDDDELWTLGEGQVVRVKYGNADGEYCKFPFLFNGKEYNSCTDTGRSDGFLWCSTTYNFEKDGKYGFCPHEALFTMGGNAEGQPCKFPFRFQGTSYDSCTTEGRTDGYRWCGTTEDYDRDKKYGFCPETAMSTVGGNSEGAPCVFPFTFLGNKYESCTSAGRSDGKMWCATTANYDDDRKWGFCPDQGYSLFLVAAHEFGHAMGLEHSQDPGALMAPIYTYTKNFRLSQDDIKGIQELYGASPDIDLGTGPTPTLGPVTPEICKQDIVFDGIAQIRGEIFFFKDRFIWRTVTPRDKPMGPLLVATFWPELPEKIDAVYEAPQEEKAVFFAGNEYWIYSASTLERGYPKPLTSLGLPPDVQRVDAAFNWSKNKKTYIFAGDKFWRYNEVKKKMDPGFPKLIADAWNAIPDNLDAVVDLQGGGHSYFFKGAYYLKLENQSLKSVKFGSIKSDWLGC
Chain of Mitogen-activated protein kinase; ERK1/ERK2 (Homo sapiens) (P27361 whole entry, looked up): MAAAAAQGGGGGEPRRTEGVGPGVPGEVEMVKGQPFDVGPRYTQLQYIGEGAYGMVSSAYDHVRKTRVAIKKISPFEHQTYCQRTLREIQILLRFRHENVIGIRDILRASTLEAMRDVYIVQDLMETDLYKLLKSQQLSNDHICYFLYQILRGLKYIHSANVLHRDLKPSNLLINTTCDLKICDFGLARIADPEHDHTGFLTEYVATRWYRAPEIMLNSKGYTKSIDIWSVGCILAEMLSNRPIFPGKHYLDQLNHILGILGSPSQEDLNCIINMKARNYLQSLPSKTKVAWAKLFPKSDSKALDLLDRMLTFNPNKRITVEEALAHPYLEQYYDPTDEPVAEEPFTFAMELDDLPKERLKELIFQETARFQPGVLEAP
Chain of Mitogen-activated protein kinase; ERK1/ERK2 (Homo sapiens) (P28482 whole entry, looked up): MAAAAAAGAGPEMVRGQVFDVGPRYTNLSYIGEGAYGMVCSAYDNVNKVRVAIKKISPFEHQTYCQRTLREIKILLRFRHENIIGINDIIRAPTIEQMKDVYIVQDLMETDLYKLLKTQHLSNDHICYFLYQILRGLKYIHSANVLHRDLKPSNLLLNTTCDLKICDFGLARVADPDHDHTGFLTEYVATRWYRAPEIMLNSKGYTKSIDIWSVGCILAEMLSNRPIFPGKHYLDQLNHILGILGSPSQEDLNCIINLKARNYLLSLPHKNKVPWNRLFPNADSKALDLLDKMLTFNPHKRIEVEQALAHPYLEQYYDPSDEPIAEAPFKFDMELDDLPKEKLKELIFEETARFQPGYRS

| SMILES | IC50 (MDA-MB-231 [1]) [µM] | Activity (MDA-MB-231 [2]) [%] | Activity (MDA-MB-231 [3]) [%] | Activity (MDA-MB-231 [4]) [%] | Activity (MDA-MB-231 [5]) | Activity (MDA-MB-231 [6]) | Activity (MDA-MB-231 [7]) | Activity (MDA-MB-231 [8]) | Activity (MDA-MB-231 [9]) | Activity (MDA-MB-231 [10]) [%] | Activity (MDA-MB-231 [11]) [%] | Activity (MDA-MB-231 [12]) [%] | Activity (MDA-MB-231 [13]) | Activity (MDA-MB-231 [14]) | Activity (MDA-MB-231 [15]) | Activity (MDA-MB-231 [16]) | Activity (MDA-MB-231 [17]) | inhibition [18] | inhibition [19] | inhibition [20] | other results |
| --- | --- | --- | --- | --- | --- | --- | --- | --- | --- | --- | --- | --- | --- | --- | --- | --- | --- | --- | --- | --- | --- |
| COC(=O)c1cc2c3ccccc3[nH]c2c2cn(-c3ccc(F)cc3Cl)c[n+]12.[Cl-] | 4.49 | 29.8 | – | – | – | – | – | – | – | – | – | – | – | – | – | – | – | – | – | – | – |
| COC(=O)c1cc2c3ccccc3[nH]c2c2cn(-c3ccc(C(F)(F)F)cc3)c[n+]12.[Cl-] | 7.98 | 26.7 | 31.17 | 13.43 | Active | Active | Active | Active | Active | 31.1 | 29.7 | 39 | Active | Active | Active | Active | Active | Active | Active | Active | inhibition [21]: Active; Activity [22]: Active |
| COC(=O)c1cc2c3ccccc3[nH]c2c2cn(-c3ccc(C)cc3Br)c[n+]12.[Cl-] | 7.28 | 19.5 | 64.96 | 17.42 | Active | Active | Active | Active | Active | 35.3 | 26.3 | 38.2 | Active | Active | Active | Active | Active | Active | Active | Active | inhibition [21]: Active; Activity [22]: Active |
